From ChEMBL document CHEMBL1132388, “A ureido-thioisobutyric acid (GW9578) is a subtype-selective PPARalpha agonist with potent lipid-lowering activity” (J Med Chem, 1999) come the findings set out here.

In test [1] the target is T1, Peroxisome proliferator-activated receptor gamma (Mus musculus, UniProt P37238).
T1 sequence (P37238 whole entry): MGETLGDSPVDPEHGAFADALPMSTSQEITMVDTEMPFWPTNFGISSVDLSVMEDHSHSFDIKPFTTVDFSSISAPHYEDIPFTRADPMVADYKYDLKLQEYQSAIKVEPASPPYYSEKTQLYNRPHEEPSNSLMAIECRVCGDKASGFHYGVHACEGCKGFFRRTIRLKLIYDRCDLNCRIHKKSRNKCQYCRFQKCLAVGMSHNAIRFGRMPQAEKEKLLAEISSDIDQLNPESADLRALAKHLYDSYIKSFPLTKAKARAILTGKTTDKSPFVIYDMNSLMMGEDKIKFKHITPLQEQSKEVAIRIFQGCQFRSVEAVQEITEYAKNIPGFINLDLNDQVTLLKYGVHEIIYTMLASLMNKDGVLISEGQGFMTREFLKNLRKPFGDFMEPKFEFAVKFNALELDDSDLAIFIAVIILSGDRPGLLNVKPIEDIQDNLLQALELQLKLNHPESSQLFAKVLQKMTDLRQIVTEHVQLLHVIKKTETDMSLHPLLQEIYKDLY
As to the kind of experiment: Compound was tested for its agonist activity against murine Peroxisome proliferator activated receptor gamma-Gal4 chimeric receptor in transfected CV-1 cells. It counts as functional, cell-based.

Test [2] concerns the target T2, Peroxisome proliferator-activated receptor alpha (Mus musculus, UniProt P23204).
T2 sequence (P23204 whole entry): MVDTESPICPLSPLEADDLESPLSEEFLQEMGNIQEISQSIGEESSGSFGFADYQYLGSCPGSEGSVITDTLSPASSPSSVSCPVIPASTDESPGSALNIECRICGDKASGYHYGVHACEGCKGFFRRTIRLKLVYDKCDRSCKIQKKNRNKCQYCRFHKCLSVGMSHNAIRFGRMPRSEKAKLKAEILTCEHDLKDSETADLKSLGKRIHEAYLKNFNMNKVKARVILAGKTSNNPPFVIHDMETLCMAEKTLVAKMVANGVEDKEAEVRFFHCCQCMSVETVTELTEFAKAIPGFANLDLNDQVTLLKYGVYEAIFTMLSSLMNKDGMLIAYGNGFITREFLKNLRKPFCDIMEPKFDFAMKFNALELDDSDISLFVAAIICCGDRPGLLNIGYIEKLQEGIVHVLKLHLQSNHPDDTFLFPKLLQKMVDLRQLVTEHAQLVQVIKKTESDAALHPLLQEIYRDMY
As to the kind of experiment: Compound was tested for its agonist activity against murine Peroxisome proliferator activated receptor alpha-Gal4 chimeric receptor transfected CV-1 cells. It counts as functional, cell-based. An outline of the steps:
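PPAR-GAL4 chimeric receptor transiently transfected into CV-1 cells; reporter activity read after compound exposure, with concentrations tested up to 300 µM.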

For test [3], the target named is T3, Peroxisome proliferator-activated receptor delta (Homo sapiens, UniProt Q03181).
T3 sequence (Q03181 whole entry): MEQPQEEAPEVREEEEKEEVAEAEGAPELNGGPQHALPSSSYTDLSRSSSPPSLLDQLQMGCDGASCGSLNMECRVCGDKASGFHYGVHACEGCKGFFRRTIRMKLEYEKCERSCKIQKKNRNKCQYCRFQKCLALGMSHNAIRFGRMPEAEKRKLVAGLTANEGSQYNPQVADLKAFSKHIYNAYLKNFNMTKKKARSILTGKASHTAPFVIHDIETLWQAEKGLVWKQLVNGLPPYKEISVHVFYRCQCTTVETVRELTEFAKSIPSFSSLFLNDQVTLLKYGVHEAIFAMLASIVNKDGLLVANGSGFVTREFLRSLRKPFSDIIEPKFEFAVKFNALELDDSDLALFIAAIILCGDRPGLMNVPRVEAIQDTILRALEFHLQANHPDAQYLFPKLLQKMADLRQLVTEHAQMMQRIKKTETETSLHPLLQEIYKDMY
As to the kind of experiment: Compound was tested for agonist activity on human Peroxisome proliferator activated receptor delta-GAL4 chimeric receptor in transfected CV-1 cells. It counts as functional, cell-based.

The species named for test [4] is Rattus norvegicus. As to the kind of experiment: Minimum effective dose producing a 40-60% decrease in serum TLDL cholesterol in rats relative to vehicle -treated controls. The note with it: read-out: MED. The class given is functional.
Test [5] deals with T4, Peroxisome proliferator-activated receptor delta (Mus musculus, UniProt P35396).
T4 sequence (P35396 whole entry): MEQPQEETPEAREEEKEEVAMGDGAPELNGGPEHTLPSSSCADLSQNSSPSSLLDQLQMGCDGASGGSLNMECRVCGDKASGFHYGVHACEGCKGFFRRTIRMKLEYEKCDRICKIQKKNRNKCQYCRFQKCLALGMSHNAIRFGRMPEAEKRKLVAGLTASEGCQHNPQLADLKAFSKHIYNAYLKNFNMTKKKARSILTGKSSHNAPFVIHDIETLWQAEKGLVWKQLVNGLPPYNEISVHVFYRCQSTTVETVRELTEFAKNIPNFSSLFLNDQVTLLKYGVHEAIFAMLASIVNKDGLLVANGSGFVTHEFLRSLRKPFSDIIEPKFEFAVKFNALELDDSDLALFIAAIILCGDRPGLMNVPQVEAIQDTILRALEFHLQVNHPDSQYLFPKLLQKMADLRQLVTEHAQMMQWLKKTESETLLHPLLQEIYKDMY
As to the kind of experiment: Compound was tested for its agonist activity against murine Peroxisome proliferator activated receptor delta-GAL4 chimeric receptor in transfected CV-1 cells. The class given is functional, cell-based.

In test [6] the target is T5, Peroxisome proliferator-activated receptor gamma (Homo sapiens, UniProt P37231).
T5 sequence (P37231 whole entry): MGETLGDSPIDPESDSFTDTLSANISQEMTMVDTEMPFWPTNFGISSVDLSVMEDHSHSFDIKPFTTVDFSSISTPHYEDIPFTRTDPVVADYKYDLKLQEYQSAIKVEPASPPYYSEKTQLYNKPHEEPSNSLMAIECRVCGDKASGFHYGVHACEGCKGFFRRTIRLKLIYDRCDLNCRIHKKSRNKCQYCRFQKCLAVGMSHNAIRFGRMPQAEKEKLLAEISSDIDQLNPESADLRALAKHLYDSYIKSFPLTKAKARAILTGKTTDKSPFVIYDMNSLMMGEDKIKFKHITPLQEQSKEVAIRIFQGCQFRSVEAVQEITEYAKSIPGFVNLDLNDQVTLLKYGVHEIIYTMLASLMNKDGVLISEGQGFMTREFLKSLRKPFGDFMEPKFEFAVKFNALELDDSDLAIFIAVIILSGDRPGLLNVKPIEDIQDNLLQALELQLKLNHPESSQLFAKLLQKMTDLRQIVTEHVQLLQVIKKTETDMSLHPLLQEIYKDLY

In test [7] the target is T6, Peroxisome proliferator-activated receptor alpha (Homo sapiens, UniProt Q07869).
T6 sequence (Q07869 whole entry): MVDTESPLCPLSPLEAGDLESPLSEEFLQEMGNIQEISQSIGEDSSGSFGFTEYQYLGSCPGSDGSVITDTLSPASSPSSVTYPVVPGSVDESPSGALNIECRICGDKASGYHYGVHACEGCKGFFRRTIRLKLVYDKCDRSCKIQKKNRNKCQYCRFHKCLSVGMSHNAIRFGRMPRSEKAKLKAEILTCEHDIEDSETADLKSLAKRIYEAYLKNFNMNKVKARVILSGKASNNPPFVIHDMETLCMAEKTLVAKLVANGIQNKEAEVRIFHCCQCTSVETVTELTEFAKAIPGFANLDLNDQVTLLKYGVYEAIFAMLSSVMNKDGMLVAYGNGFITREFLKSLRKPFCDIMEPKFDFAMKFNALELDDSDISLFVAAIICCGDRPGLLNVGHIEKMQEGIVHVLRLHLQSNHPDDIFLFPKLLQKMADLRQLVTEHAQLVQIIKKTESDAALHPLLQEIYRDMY

Test [8] addresses T4, Peroxisome proliferator-activated receptor delta. As to the kind of experiment: Compound was tested for its agonist activity against murine Peroxisome proliferator activated receptor delta-GAL4 chimeric receptor in transfected CV-1 cells; IA = Inactive. It counts as functional, cell-based.
In test [9] the target is T3, Peroxisome proliferator-activated receptor delta. As to the kind of experiment: Compound was tested for agonist activity on human Peroxisome proliferator activated receptor delta-GAL4 chimeric receptor in transfected CV-1 cells; IA = Inactive. It counts as functional, cell-based.

Take `CCCCCCCN(CCc1ccc(SC(C)(C)C(=O)O)cc1)C(=O)Nc1ccc(F)cc1F` [GSK-9578]: the EC50 (in general, the concentration needed to bring the measured effect to its halfway point) was 1500 nM in [1], 5 nM in test [2], 1400 nM in test [3] and 2600 nM in test [5]. In addition, the minimal effective dose in [4] came out at 0.2 mg/kg.

Take `CC(C)(Oc1ccc(CCNC(=O)c2ccc(Cl)cc2)cc1)C(=O)O` [BEZAFIBRATE]: the EC50 in test [1] stood at 55000 nM; in test [2], 90000 nM; in test [3], 20000 nM; in test [6] it was 60000 nM; in test [5], 110000 nM. The minimal effective dose in test [4] amounted to 50 mg/kg.

For the compound `CC(C)(Oc1ccc(CCN(C(=O)Nc2ccc(F)cc2F)C2CCCCCC2)cc1)C(=O)O`, the concentration for a half-maximal effect (EC50) amounted to 12 nM in test [1]; 120 nM in [2]; 790 nM in test [3]; 6 nM in test [6]; 1400 nM in [5]. Besides, the minimal effective dose in [4] was found to be 1 mg/kg.

Take `CCCCCCCN(CCc1ccc(OC(C)(C)C(=O)O)cc1)C(=O)Nc1ccc(F)cc1`: the EC50 in test [1] was 870 nM; in [7] it was 410 nM; in [2], 33 nM; in [3] it was 3100 nM; in [6], 280 nM; in test [5], 5500 nM. In addition, the minimal effective dose in test [4] came to 0.1 mg/kg.

For `CC(C)(Oc1ccc(C(=O)c2ccc(Cl)cc2)cc1)C(=O)O` [FENOFIBRIC ACID], the EC50 was 250000 nM in test [1], “Not Active” in test [8] and “Not Active” in [9]. Moreover, in [4], the minimal effective dose came to 50 mg/kg.

With `CC(C)(Oc1ccc(CCN(CCCCCC2CCCCC2)C(=O)Nc2ccc(F)cc2)cc1)C(=O)O`, the 50% effective concentration (EC50) in test [1] was found to be 1000 nM; in [7] it was 150 nM; in test [2], 53 nM; in [6], 1600 nM; in test [5] it was 23000 nM. Besides, the minimal effective dose in test [4] worked out at 1 mg/kg.

On to `CCCCCCCN(CCc1ccc(OC(C)(C)C(=O)O)cc1)C(=O)Nc1ccc(F)cc1F`, for which the EC50 in test [1] worked out at 400 nM; in test [7], 790 nM; in test [2] it was 10 nM; in test [6] it was 200 nM; in [5] it was 3200 nM. For the same compound, the minimal effective dose in test [4] amounted to 0.1 mg/kg.

Turning to `CC(C)(Oc1ccc(Cl)cc1)C(=O)O` [CLOFIBRIC ACID], the EC50 was more than 300000 nM in test [1]; 55000 nM in test [7]; 50000 nM in test [2]; more than 300000 nM in [6]; “Not Active” in [8]; “Not Active” in test [9].
